Assay outcomes as filed in PubChem BioAssay.
CYP2C9 inh: human CYP2C9 inhibition; 96,000 compounds, 20% hits; CYP2C9 Supersomes, luciferin-H conversion, luminescence; inhibition, % at 5 µM; P11712;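 active = blocking of liver enzyme CYP2C9 beyond about 50% at 5 µM, limit read from the data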
CYP2C19 inhib: blocks human cytochrome P450 2C19 | inhibition, % at 5 µM | P33261 | 96,000 compounds, 21% hits | CYP2C19 Supersomes, luciferin-H EGE luminescence, 30 min;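 active = CYP2C19 inhibition above a set limit at 5 µM in the primary screen, cut at about 50% in these data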
HIV Rev-RRE inh: HIV Rev-RRE protein-RNA interaction inhibition; Rev peptide-RRE RNA binding, FRET; inhibition, % at 8 µM; 97,000 compounds, 0.79% hits; AID 704;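 active = inhibition above the screen-wide mean plus 3 SD, cut at about 35% in these data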
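Assay system: Rev peptide and RRE RNA, both fluorescently labelled; times: 5 min preincubation and 15 min binding, 25 °C; detection: FRET, ex 480 nm, em 540 and 671 nm; read-out basis: % inhibition from 671/540 nm acceptor-to-donor ratio, scaled between controls; benchmarks: DMSO low control, neomycin B high control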
Cav32 inh: blocks human Cav3.2 T-type calcium channel. O95180. B-score at 10 µM. AID 449739. 100,000 compounds, 4% hits. Cav3.2-expressing cells, Fluo-4 calcium fluorescence FDSS; stronger effect = lower value;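 active = single-dose well whose peak fluorescence ratio is a statistical outlier from its plate by either plate-standardised score or position-corrected B-score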
CYP2C9 act: CYP2C9 (human) activation; P11712; recombinant CYP2C9, luciferin-H conversion, luminescence; stronger effect = higher value; factor 1 = untreated enzyme, 0 = blocked; AID 1024; 96,000 compounds, 1.4% hits; activation factor at 5 µM;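 active = activation factor of 2 or more for CYP2C9 at a 5 µM dose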
CYP2C19 act: activators of human cytochrome P450 2C19. P33261. recombinant CYP2C19, luciferin-H EGE luminescence; stronger effect = higher value; 0 = fully inhibited enzyme, 1 = untreated enzyme. activation factor at 5 µM. 96,000 tested, under 10 active. AID 1025;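 active = activation factor of at least 2 at 5 µM in the primary screen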
Each line names hits and unclear results; the compound was inactive in the other large screens; [ ] = remark or other dose. Compounds with a hit are over-represented: about 27% of the library has one in this group of screens.

O=C(Oc1ccc(Cl)c2cccnc12)N1CCCCC1	CYP2C19 inhib 54.7 (no result: HIV Rev-RRE inh)
CC1/C(=C\c2ccc(Cl)cc2)C(=O)C2CC1C2(C)C (configuration not stated)	CYP2C9 inh 65, CYP2C19 inhib 77
Cc1ccc(Cl)cc1N1CCN(Cc2nnnn2C2CCCCC2)CC1	CYP2C9 inh 58, Cav32 inh -5.2
CCO[C@H]1OC(C(=O)O)=C[C@@H](c2ccc3c(c2)OCO3)[C@@H]1CCCO	none (no result: CYP2C9 inh, CYP2C19 inhib, HIV Rev-RRE inh, CYP2C9 act, CYP2C19 act)
C=CCn1c(SCC(=O)Nc2ccc(C)cc2C)nnc1-c1cccnc1	CYP2C9 inh 86.9
COc1ccc(CC(=O)OCC(=O)Nc2c(C)n(C)n(-c3ccccc3)c2=O)cc1	none (no result: HIV Rev-RRE inh)
CCc1nc2ccc(C)cc2c(C(=O)NC2CCCCC2C)c1C (configuration not stated)	CYP2C9 inh 70.8
COc1ccccc1CNC(=O)c1oc2ccc(S(=O)(=O)N3CCCC3)cc2c1C	CYP2C9 inh 73 (no result: Cav32 inh)
CCCS(=O)(=O)N1CCN(C(=O)c2cccc(OC)c2)CC1	CYP2C19 inhib 78
COC(=O)c1cccc(NC(=O)CN2CCN(Cc3ccccc3)CC2)c1	CYP2C9 inh 64, CYP2C19 inhib 51
C=CCn1c(O)c(C(CC)=Nc2ccccc2NC(=O)CC)c(=O)[nH]c1=O	CYP2C9 inh 60, CYP2C19 inhib 72
CCCCNC(=O)Nc1ccnn1C1CCCCC1	CYP2C19 inhib 56.8 (no result: HIV Rev-RRE inh)
CC(Sc1nnc(CNc2cccc3ccccc23)n1-c1ccccc1)C(=O)N/N=C/c1ccco1 (configuration not stated)	none
CCn1c(SCC(=O)N(C(C)C)C(C)C)nnc1-c1cc2ccccc2cc1O	CYP2C9 inh 57, CYP2C19 inhib 65
COc1ccccc1-c1cn(S(=O)(=O)c2ccc(F)cc2)nc1N	CYP2C9 inh 86.1, CYP2C19 inhib 96.7
CCOc1ccc(C(=O)NCC(=O)OC(C)C(=O)NCc2ccco2)cc1OCC (configuration not stated)	none
CC#CCN1c2ccccc2[C@]23C[C@@H](C(=O)OC)N=C2NC(C(=O)OC)=C(C(=O)OC)[C@H]13	none (no result: CYP2C9 inh, CYP2C19 inhib, HIV Rev-RRE inh, CYP2C9 act, CYP2C19 act)
COC(=O)CSc1cc(C)nc2ccc(OC)cc12	none
CCCNC(=O)c1ccccc1NC(=O)c1ccccc1N(C)S(=O)(=O)c1ccc(C)cc1	Cav32 inh -4.7 (no result: CYP2C9 inh, CYP2C19 inhib, CYP2C9 act, CYP2C19 act)
N#Cc1c(Oc2ccc3ccccc3c2)sc(C(=O)c2ccccc2)c1N	none
COc1ccc(CC(=O)Nc2nnc(SCc3ccccc3)s2)cc1S(=O)(=O)N1CCOCC1	CYP2C9 inh 90, CYP2C19 inhib 91
CCCCOc1ccc(C(=O)NCc2ccccn2)cc1	none
COCCCn1cc(C(=O)c2cc(OC)ccc2OCC(=O)Nc2cc(C)on2)cc(C#N)c1=O	CYP2C9 inh 56.9, CYP2C19 inhib 50.4
O=C1CCC(c2ccc(-n3ccnc3)cc2)=NN1	none (no result: CYP2C9 inh, CYP2C19 inhib, HIV Rev-RRE inh, CYP2C9 act, CYP2C19 act)
COc1ccc(CCn2nnc(-c3ccc(NC(C)=O)c(Cl)c3)n2)cc1	none (no result: CYP2C9 inh, CYP2C19 inhib, CYP2C9 act, CYP2C19 act)
Cn1c(=O)oc2cc(S(=O)(=O)NCCC(=O)NCCc3ccccc3)ccc21	CYP2C19 inhib 72 (no result: HIV Rev-RRE inh)
COc1cc2c(cc1OC)C1=NC(=O)CN1C(SCc1ccccc1)=N2	none (no result: HIV Rev-RRE inh, Cav32 inh)
O=C(Nc1ccc(N2CCN(C(=O)c3ccco3)CC2)c(Cl)c1)c1cccs1	none
COc1ccc(OCC(=O)NC2CC(C)(C)NC(C)(C)C2)cc1	none (no result: HIV Rev-RRE inh)
CCOc1ccc(-c2cc(CCCC(=O)NCCc3ccccc3)no2)cc1	CYP2C9 inh 50
CCNC(=O)NC(=O)C(C)Sc1nc2ccccc2n1CC(C)C (configuration not stated)	none
COc1ccc(/C=C/C(=O)Oc2cccc(/C=N/NC(=O)COc3c(C)cccc3C)c2)cc1	none
O=S(=O)(N/N=C1/CCCc2ccccc21)c1ccc(Br)cc1	Cav32 inh -4.2 (no result: CYP2C9 inh, CYP2C19 inhib, CYP2C9 act, CYP2C19 act)
CSc1nc2ccc(S(=O)(=O)N(C)C)cc2s1	CYP2C19 inhib 86
Cc1ccsc1C(=O)OCC(=O)Nc1sccc1C(N)=O	none
NC(=O)COc1cccc2cccnc12	none
CCOC(=O)N1CCN(CCC(=O)Nc2ccc(C)cc2)CC1	none
CCCS(=O)(=O)N1CCC(C(=O)c2cccc(C(F)(F)F)c2)CC1	none
CCC(C(=O)NC1CCCC1)N(C(=O)Cn1nnc(-c2ccc(OC)c(OC)c2)n1)C1CCCCC1 (configuration not stated)	CYP2C9 inh 52, CYP2C19 inhib 72
Nc1nc2ccccc2nc1N	none (no result: HIV Rev-RRE inh)
Cc1nc(SCC(=O)Nc2ccc(F)cc2)c2oc3ccccc3c2n1	CYP2C9 inh 84
Cc1sc2ncnc(N3CCN(CCOc4ccc(Cl)cc4)CC3)c2c1C	CYP2C9 inh 99, CYP2C19 inhib 97
O=C(C1CCN(C2CC(=O)N(c3cccc(Cl)c3)C2=O)CC1)N1CCCCCC1 (configuration not stated)	none
CC(C)(C)OC(=O)N1CCC2(CC1)Oc1ccc(Cl)cc1C(=O)C21CC(c2ccc(Cl)cc2)=NO1 (configuration not stated)	none (no result: CYP2C9 inh, CYP2C19 inhib, HIV Rev-RRE inh, CYP2C9 act, CYP2C19 act)
Cc1csc(Sc2ccc([N+](=O)[O-])cc2C(=O)OCC(=O)NC(=O)NC(C)(C)C)n1	CYP2C9 inh 72.1 (no result: Cav32 inh)
CC(=O)/C(=N/Nc1cccc(C)c1)N1CCOCC1	CYP2C9 inh 68, CYP2C19 inhib 67 (no result: Cav32 inh)
Cc1cc2c(c(=O)n1CC1CCCO1)C(c1ccco1)C(C#N)=C(N)O2 (configuration not stated)	none
C/C(CC(=O)Nc1ccccc1-c1ccccc1)=N\NC(=O)COc1ccc(C)cc1Br	Cav32 inh -6.5
C1CCC(n2nnnc2CN2CCN(C3CCCC3)CC2)CC1	none
c1ccc(-c2nc3nonc3nc2-c2ccccc2)cc1	CYP2C19 inhib 66 (no result: Cav32 inh)
Cc1occc1C(=O)N1CCN(c2ncccn2)CC1	none
O=C1[C@@H]2[C@H](C(=O)N1Cc1ccco1)[C@H]1C=C[C@@H]2C1	none
On1cnnc1-c1ccccc1	none (no result: Cav32 inh)
COCCn1nnnc1C(c1ccc(OC)cc1)N1CCC(C)CC1 (configuration not stated)	CYP2C19 inhib 73 (no result: HIV Rev-RRE inh)
